Laboratory results: ChEMBL document CHEMBL1157407, “Inhibitors of bacterial multidrug efflux pumps from the resin glycosides of Ipomoea murucoides” (2008)
Converted amounts (≈) assume the structure as drawn.

Columns and labels:
Format in all cases: functional
[1] = tested on: Staphylococcus aureus; experiment: Antimicrobial activity against Staphylococcus aureus ATCC 25923
In short: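 Broth microdilution MIC per NCCLS guidelines, at least in duplicate. Inoculum 5×10^5 cfu prepared in 0.9% saline against a McFarland standard. Cation-adjusted Mueller-Hinton broth with 20 mg/L Ca2+ and 10 mg/L Mg2+. Compounds dissolved in DMSO, then 2-fold serial dilutions, final 1–512 μg/mL; DMSO at most 3.125% v/v. MIC is the lowest concentration giving no visible growth.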

[2] = tested on: HeLa; experiment: Cytotoxicity against human HeLa cells after 72 hrs; settings: read-out: ED50 (the source's name)
In short: (§1)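 Cells grown in RPMI 1640 with 10% fetal bovine serum at 37 °C, 5% CO2, humidified. Log-phase cells treated in triplicate with test samples at 0.16–20 μg/mL for 72 h. Growth read by the NCI sulforhodamine method. ED50 is the dose inhibiting 50% of control growth, estimated from a semilog plot of concentration against percentage of viable cells.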

[3] = tested on: KB; experiment: Cytotoxicity against human KB cells after 72 hrs; settings: read-out: ED50 (the source's name); in short: as §1
[4] = tested on: HEp-2; experiment: Cytotoxicity against human Hep2 cells after 72 hrs; settings: HEp-2, 72 h, read-out: ED50 (the source's name); in short: as §1
[5] = tested on: Staphylococcus aureus; experiment: Antimicrobial activity against methicillin-resistant Staphylococcus aureus XU212
In short: (§2)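 Broth microdilution MIC per NCCLS guidelines, at least in duplicate, in cation-adjusted Mueller-Hinton broth (20 mg/L Ca2+, 10 mg/L Mg2+). Strains grown on nutrient agar first. Inoculum 5×10^5 cfu prepared in 0.9% saline against a McFarland standard. Compounds dissolved in DMSO, 2-fold serial dilutions, final 1–512 µg/mL (DMSO ≤3.125% v/v). MIC taken as lowest concentration with no visible growth.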

[6] = tested on: Staphylococcus aureus; experiment: Antimicrobial activity against epidemic methicillin-resistant Staphylococcus aureus 15 containing mecA gene; in short: as §2
[7] = tested on: Staphylococcus aureus; experiment: Antimicrobial activity against multidrug-resistant Staphylococcus aureus over expressing NorA MDR efflux pump; in short: as §2

CCCCC[C@H]1CCCCCCCCCC(=O)O[C@H]2[C@@H](O)[C@H](O[C@H]3[C@H](O1)O[C@H](C)[C@H](O)[C@@H]3O)O[C@@H](C)[C@@H]2O[C@@H]1O[C@@H](C)[C@H](O[C@@H]2O[C@@H](C)[C@H](OC(=O)[C@@H](C)CC)[C@@H](O)[C@H]2O)[C@@H](O[C@@H]2O[C@H](CO)[C@@H](O)[C@H](O)[C@H]2O)[C@H]1OC(=O)[C@@H](C)CC [MURUCOIDIN V]
MIC [1]: > 512 µg/mL | EC50 [2]: 13.2 µg/mL (≈ 11.3 µM) | EC50 [3]: > 20 µg/mL | EC50 [4]: > 20 µg/mL | MIC [5]: 256 µg/mL (≈ 219 µM) | MIC [6]: 128 µg/mL (≈ 109 µM) | MIC [7]: 64 µg/mL (≈ 54.7 µM)

CCCCCCCCCCCC(=O)O[C@H]1[C@H](O[C@@H]2[C@H]3OC(=O)CCCCCCCCC[C@H](CCCCC)O[C@@H]4O[C@H](C)[C@H](O)[C@H](O)[C@H]4O[C@H](O[C@H]2C)[C@@H]3O)O[C@@H](C)[C@H](O[C@@H]2O[C@@H](C)[C@H](OC(=O)[C@@H](C)CC)[C@@H](O)[C@H]2O)[C@H]1O[C@@H]1O[C@H](CO)[C@@H](O)[C@H](O)[C@H]1O [MURUCOIDIN XI]
MIC [1]: > 512 µg/mL | EC50 [2]: > 20 µg/mL | EC50 [3]: 12.1 µg/mL (≈ 9.55 µM) | EC50 [4]: > 20 µg/mL | MIC [5]: > 512 µg/mL | MIC [6]: > 512 µg/mL | MIC [7]: > 512 µg/mL

CCCCC[C@H]1CCCCCCCCCC(=O)O[C@H]2[C@@H](O)[C@H](O[C@H]3[C@H](O1)O[C@H](C)[C@H](O)[C@@H]3O)O[C@@H](C)[C@@H]2O[C@@H]1O[C@@H](C)[C@H](O[C@@H]2O[C@@H](C)[C@H](OC(=O)[C@@H](C)CC)[C@@H](O)[C@H]2O)[C@@H](O[C@@H]2O[C@@H](C)[C@H](O)[C@@H](O)[C@H]2O)[C@H]1OC(=O)CCCCCC[C@H](O)CCCC [MURUCOIDIN X]
MIC [1]: > 512 µg/mL | EC50 [2]: > 20 µg/mL | EC50 [3]: 15.7 µg/mL (≈ 12.4 µM) | EC50 [4]: > 20 µg/mL | MIC [5]: > 512 µg/mL | MIC [6]: > 512 µg/mL | MIC [7]: > 512 µg/mL

CCn1cc(C(=O)O)c(=O)c2cc(F)c(N3CCNCC3)cc21 [NORFLOXACIN]
MIC [1]: > 512 µg/mL | EC50 [4]: > 20 µg/mL | MIC [5]: 512 µg/mL (≈ 1600 µM) | MIC [6]: 256 µg/mL (≈ 802 µM) | MIC [7]: 32 µg/mL (≈ 100 µM)

C/C=C(\C)C(=O)O[C@H]1[C@H](O)[C@@H](O)[C@H](O[C@@H]2[C@H]3OC(=O)CCCCCCCCC[C@H](CCCCC)O[C@@H]4O[C@H](C)[C@@H](O)[C@H](O)[C@H]4O[C@@H]4O[C@H](CO)[C@@H](OC(=O)[C@H](C)[C@@H](C)O)[C@H](O)[C@H]4O[C@H](O[C@H]2C)[C@@H]3OC(=O)[C@@H](C)CC)O[C@@H]1C [ORIZABIN IX]
MIC [1]: > 512 µg/mL | EC50 [2]: > 20 µg/mL | EC50 [3]: > 20 µg/mL | EC50 [4]: > 20 µg/mL | MIC [5]: 256 µg/mL (≈ 228 µM) | MIC [6]: 256 µg/mL (≈ 228 µM) | MIC [7]: 512 µg/mL (≈ 457 µM)

CCCCCCCCCCCC(=O)O[C@H]1[C@H](O[C@@H]2[C@H]3OC(=O)CCCCCCCCC[C@H](CCCCC)O[C@@H]4O[C@H](C)[C@H](O)[C@H](O)[C@H]4O[C@H](O[C@H]2C)[C@@H]3O)O[C@@H](C)[C@H](O[C@@H]2O[C@@H](C)[C@H](OC(=O)[C@@H](C)CC)[C@@H](O)[C@H]2O)[C@H]1O[C@@H]1O[C@@H](C)[C@H](O)[C@@H](O)[C@H]1O [PESCAPREIN III]
MIC [1]: > 512 µg/mL | EC50 [2]: > 20 µg/mL | EC50 [3]: 15.7 µg/mL (≈ 12.5 µM) | EC50 [4]: 4.7 µg/mL (≈ 3.76 µM) | MIC [5]: > 512 µg/mL | MIC [6]: > 512 µg/mL | MIC [7]: > 512 µg/mL

COC(=O)[C@H]1[C@H]2C[C@@H]3c4[nH]c5cc(OC)ccc5c4CCN3C[C@H]2C[C@@H](OC(=O)c2cc(OC)c(OC)c(OC)c2)[C@@H]1OC [RESERPINE]
EC50 [4]: > 20 µg/mL

CN(C)[C@@H]1C(O)=C(C(N)=O)C(=O)[C@@]2(O)C(O)=C3C(=O)c4c(O)cccc4[C@@](C)(O)[C@H]3C[C@@H]12 [TETRACYCLINE]
MIC [1]: > 512 µg/mL | MIC [5]: 512 µg/mL (≈ 1150 µM) | MIC [6]: 256 µg/mL (≈ 576 µM) | MIC [7]: 32 µg/mL (≈ 72 µM)

CC[C@]1(O)C[C@@H]2CN(CCc3c([nH]c4ccccc34)[C@@](C(=O)OC)(c3cc4c(cc3OC)N(C)[C@H]3[C@@](O)(C(=O)OC)[C@H](OC(C)=O)[C@]5(CC)C=CCN6CC[C@]43[C@@H]65)C2)C1 [VINBLASTINE]
EC50 [2]: > 20 µg/mL | EC50 [3]: > 20 µg/mL | EC50 [4]: > 20 µg/mL
